Active and inactive are the calls of the source. No cut-off for these calls is given here.
Legend:
[1] = biological target: Kappa-type opioid receptor (Homo sapiens) (UniProt P41145); assay: Agonist activity at Gi-coupled KOR (unknown origin) expressed in HEK293T cells assessed as inhibition of forskolin-stimulated cAMP accumulation preincubated for 10 to 15 followed by forskolin-stimulation by Glo-sensor assay; format: functional, cell-based
[2] = biological target: T1, D(4) dopamine receptor (Homo sapiens) (UniProt P21917); assay: Agonist activity at D4 receptor (unknown origin)
T1 sequence (whole entry): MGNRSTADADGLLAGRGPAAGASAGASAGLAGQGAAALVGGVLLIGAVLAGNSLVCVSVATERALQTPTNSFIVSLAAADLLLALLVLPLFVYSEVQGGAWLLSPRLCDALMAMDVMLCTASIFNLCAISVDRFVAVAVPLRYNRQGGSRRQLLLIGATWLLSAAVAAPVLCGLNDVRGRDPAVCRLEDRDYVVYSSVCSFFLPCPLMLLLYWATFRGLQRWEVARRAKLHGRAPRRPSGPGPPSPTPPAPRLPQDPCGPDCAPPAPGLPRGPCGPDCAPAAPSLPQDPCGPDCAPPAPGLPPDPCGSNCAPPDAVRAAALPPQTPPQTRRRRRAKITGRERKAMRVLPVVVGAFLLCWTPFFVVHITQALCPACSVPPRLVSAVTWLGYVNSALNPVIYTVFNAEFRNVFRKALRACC

[3] = biological target: T2, 5-hydroxytryptamine receptor 2C (Homo sapiens) (UniProt P28335); assay: Agonist activity at 5HT2CR (unknown origin) expressed in HEK293 cells harboring luc2P/NFAT-RE plasmid at 10 uM after 6 to 8 hrs by luciferase reporter gene assay; format: cell-based
T2 sequence (whole entry): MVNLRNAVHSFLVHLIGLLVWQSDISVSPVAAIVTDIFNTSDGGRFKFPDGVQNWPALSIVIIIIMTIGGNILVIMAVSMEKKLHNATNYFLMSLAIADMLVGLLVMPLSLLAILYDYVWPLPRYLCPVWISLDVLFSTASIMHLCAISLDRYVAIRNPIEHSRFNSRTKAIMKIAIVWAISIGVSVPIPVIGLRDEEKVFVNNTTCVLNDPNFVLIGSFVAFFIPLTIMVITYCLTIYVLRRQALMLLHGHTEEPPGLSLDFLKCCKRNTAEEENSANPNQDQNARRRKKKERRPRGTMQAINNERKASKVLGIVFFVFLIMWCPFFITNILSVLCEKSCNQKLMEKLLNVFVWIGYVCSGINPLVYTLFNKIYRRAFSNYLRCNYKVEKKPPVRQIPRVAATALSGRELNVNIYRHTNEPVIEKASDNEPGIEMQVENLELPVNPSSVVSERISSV
Procedure, shortened: (§1)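 NFAT-RE luciferase assay in HEK293T cells transiently co-transfected with luc2P/NFAT-RE plasmid and receptor plasmid. Cells plated in DMEM and incubated overnight at 37 °C, 5% CO₂. Compounds and reference ligands applied for 6-8 h. Luciferase read after adding Bright-Glo substrate (1 mg/ml final).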

[4] = biological target: T3, Muscarinic acetylcholine receptor M1 (Homo sapiens) (UniProt P11229); assay: Agonist activity at M1R (unknown origin) expressed in HEK293 cells harboring luc2P/NFAT-RE plasmid at 10 uM after 6 to 8 hrs by luciferase reporter gene assay; format: cell-based; procedure, shortened: as §1
T3 sequence (whole entry): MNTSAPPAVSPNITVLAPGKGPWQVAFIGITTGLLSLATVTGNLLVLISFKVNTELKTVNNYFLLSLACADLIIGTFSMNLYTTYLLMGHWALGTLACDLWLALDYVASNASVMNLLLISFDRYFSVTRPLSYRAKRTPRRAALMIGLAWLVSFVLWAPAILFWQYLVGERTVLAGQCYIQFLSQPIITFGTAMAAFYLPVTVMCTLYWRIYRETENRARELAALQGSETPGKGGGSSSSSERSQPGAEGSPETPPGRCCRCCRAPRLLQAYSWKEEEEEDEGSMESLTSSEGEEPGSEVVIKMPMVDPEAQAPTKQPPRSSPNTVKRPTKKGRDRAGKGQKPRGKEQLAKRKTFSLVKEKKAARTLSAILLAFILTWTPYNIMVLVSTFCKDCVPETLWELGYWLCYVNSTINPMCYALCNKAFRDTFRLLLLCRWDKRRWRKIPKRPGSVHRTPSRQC

[5] = biological target: Histamine H4 receptor (Homo sapiens) (UniProt Q9H3N8); assay: Antagonist activity at recombinant human Gi-coupled H4 receptor expressed in HEK293T cells assessed as reduction in histamine-induced inhibition of forskolin-stimulated cAMP accumulation at 10 uM preincubated for 10 to 15 followed by histamine addition for 10 mins and subsequent forskolin-stimulation by Glo-sensor assay; format: functional, cell-based
[6] = biological target: T4, Muscarinic acetylcholine receptor M5 (Homo sapiens) (UniProt P08912); assay: Agonist activity at M5R (unknown origin) expressed in HEK293 cells harboring luc2P/NFAT-RE plasmid at 10 uM after 6 to 8 hrs by luciferase reporter gene assay; format: cell-based; procedure, shortened: as §1
T4 sequence (whole entry): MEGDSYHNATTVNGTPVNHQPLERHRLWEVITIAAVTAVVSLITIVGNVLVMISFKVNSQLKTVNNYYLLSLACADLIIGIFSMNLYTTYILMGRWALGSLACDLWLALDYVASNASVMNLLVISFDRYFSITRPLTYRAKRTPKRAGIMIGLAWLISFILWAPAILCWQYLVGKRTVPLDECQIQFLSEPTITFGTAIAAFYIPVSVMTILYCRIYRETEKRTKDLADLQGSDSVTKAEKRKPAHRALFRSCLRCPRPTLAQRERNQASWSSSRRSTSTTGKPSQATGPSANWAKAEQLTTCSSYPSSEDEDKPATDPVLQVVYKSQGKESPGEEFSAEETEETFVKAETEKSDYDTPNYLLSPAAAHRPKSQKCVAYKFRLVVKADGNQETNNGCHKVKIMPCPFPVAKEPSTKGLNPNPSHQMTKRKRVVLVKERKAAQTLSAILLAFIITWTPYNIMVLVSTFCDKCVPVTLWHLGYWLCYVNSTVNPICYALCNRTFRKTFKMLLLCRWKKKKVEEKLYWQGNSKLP

Mus musculus [7] = assay: Anti-obesity activity in 16 hrs fasted db/db-induced obese C57BL/6J mouse model assessed as change in blood HDL level at 20 mg/kg, po measured after 6 weeks; format: functional, organism-based
[8] = Apparent clearance in C57BL/6J mouse serum at 20 mg/kg, po by LC-MS/MS analysis; format: ADME, organism-based
Procedure, shortened: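 Male C57BL/6J mice (6-8 weeks, 20 ± 5 g) fasted overnight (12-16 h) got a single 20 mg/kg oral dose as 2.5 mg/mL suspension in 1% w/v gum acacia; n=5 per time point. Serum and brain (PBS homogenate 1:6 w/v) sampled up to 24 h. Parent and demethylated metabolite quantified by LC-MS/MS after liquid-liquid extraction (C18, MRM, phenacetin internal standard; linear 0.25-200 ng/mL). Two-compartment open model fit.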

Mus musculus [9] = assay: Anti-obesity activity in high fat diet-induced obese C57BL/6J mouse model assessed as change in blood total cholesterol level at 10 to 20 mg/kg, po measured after 6 weeks; format: functional, organism-based
Procedure, shortened: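 At the end of treatment (six weeks HFD, four weeks db/db), mice euthanized with avertin 350 mg/kg. Blood taken by cardiac puncture into 3.8% sodium citrate. Plasma separated at 4000 rpm and stored at -80 °C. TG, TC, HDLc and LDLc measured on a bio-analyzer.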

Kappa-type opioid receptor (Homo sapiens), sequence (P41145 whole entry): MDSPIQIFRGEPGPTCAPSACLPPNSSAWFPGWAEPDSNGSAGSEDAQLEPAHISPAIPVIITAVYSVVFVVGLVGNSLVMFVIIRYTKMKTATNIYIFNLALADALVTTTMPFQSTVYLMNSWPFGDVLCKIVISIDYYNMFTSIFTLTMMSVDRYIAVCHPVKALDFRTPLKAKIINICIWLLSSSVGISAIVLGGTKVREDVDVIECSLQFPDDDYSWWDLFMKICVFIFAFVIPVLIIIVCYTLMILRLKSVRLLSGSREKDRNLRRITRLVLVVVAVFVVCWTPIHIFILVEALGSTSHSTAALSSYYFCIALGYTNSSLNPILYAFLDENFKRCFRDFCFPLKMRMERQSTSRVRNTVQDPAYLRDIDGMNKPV
Histamine H4 receptor (Homo sapiens), sequence (Q9H3N8 whole entry): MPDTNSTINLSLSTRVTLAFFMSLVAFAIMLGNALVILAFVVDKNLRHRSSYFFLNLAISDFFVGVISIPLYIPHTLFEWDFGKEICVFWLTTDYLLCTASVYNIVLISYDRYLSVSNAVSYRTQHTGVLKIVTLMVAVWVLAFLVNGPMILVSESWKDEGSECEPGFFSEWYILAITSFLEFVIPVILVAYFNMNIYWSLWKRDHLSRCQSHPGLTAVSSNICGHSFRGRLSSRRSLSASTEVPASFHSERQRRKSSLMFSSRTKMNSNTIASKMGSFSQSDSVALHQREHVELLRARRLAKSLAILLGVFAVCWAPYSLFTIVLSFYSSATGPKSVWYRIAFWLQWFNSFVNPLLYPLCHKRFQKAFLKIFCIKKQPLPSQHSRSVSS

In the case of `COc1ccc(-c2nc(N)nc3c2CCCC3C)cc1` (racemic), the inhibition [1] is reported as “inactive”, the Activity [2] is reported as “inactive” and the inhibition [3] is reported as “inactive”. The Activity [4] was “inactive”, the inhibition [5] was “inactive” and the Activity [6] was “inactive”. The Activity (Mus musculus [7]) was “inactive”, the CL/F [8] was 172 mL/min/kg and the Activity (Mus musculus [9]) was “inactive”.
